# Columns and labels:
# D(2) dopamine receptor = D(2) dopamine receptor (Homo sapiens, UniProt P14416); assay: Binding affinity to dopamine D2 receptor
# [1] = target: T1, 5-hydroxytryptamine receptor 1A (Homo sapiens, UniProt P08908); assay: Binding affinity to 5HT1A
# T1 sequence (P08908 whole entry): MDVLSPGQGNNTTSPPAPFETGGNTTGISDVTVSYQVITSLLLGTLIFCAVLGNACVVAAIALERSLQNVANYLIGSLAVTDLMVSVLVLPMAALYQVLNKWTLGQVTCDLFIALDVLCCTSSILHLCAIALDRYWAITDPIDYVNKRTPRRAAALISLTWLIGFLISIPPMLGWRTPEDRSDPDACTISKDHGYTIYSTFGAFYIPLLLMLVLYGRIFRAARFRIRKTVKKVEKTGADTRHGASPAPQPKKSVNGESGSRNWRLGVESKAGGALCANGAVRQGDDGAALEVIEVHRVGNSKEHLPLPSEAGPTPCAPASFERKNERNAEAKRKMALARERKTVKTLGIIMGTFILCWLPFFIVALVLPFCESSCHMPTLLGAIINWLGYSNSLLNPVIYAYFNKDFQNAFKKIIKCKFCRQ
# [2] = target: T2, Adrenergic receptor alpha-1 (Homo sapiens, UniProt P35348+P25100+P35368); assay: Binding affinity to adrenergic alpha-1 receptor; assay type: protein assay
# T2 sequence (P35348 whole entry): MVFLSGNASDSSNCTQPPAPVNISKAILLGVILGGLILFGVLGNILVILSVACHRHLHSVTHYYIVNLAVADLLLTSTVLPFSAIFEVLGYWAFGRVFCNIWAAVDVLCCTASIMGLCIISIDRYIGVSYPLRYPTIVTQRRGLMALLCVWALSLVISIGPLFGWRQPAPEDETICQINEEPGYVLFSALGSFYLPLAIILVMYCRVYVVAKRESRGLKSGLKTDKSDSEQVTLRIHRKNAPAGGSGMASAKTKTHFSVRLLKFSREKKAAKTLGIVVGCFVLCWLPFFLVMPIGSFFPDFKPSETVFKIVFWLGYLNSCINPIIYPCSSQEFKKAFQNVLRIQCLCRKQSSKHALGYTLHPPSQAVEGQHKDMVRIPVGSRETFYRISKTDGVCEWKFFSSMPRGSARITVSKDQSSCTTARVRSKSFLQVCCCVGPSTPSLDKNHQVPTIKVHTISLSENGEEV
# T2 sequence (P25100 whole entry): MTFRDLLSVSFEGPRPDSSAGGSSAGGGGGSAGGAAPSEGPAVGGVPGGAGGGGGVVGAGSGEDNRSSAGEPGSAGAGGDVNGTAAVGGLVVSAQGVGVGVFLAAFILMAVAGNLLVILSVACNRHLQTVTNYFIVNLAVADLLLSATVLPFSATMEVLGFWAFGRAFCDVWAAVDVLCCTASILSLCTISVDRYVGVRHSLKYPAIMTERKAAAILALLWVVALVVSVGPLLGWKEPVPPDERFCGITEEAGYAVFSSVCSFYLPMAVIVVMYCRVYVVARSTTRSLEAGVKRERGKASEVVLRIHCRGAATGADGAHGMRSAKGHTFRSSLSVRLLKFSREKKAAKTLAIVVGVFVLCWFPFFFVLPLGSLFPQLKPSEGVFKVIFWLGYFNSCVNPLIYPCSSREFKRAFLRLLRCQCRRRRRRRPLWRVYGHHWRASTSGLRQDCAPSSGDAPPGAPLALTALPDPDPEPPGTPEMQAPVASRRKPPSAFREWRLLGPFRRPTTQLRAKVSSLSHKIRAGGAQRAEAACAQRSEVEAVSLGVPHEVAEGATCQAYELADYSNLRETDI
# T2 sequence (P35368 whole entry): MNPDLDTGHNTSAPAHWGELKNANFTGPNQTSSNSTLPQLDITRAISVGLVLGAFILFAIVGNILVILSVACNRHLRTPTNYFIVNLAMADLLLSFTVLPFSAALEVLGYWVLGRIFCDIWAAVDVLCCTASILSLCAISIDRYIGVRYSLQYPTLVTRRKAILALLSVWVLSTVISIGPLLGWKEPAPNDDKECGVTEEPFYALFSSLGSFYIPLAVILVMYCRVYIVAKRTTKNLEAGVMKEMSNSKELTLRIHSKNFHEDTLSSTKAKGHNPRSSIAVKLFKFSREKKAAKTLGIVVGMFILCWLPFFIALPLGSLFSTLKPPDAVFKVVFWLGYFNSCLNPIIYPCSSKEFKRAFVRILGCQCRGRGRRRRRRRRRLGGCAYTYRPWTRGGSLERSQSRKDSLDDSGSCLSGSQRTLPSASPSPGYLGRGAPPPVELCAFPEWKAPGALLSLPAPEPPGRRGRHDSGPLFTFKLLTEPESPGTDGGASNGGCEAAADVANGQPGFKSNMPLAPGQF
# Homo sapiens [3] = species: Homo sapiens; assay: Selectivity for 5HT1A over adrenergic alpha-1 receptor
# Procedure, shortened: (§1)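 Selectivity is the ratio of Ki at 5-HT1A, D1 or D2 to Ki at α1. Ki values are means (±SD) of three separate experiments.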
# Homo sapiens [4] = species: Homo sapiens; assay: Selectivity for dopamine D1 over adrenergic alpha-1 receptor; procedure, shortened: as §1
# D(1A) dopamine receptor = D(1A) dopamine receptor (Homo sapiens, UniProt P21728); assay: Binding affinity to dopamine D1 receptor
# D(1A) dopamine receptor, sequence (P21728 whole entry): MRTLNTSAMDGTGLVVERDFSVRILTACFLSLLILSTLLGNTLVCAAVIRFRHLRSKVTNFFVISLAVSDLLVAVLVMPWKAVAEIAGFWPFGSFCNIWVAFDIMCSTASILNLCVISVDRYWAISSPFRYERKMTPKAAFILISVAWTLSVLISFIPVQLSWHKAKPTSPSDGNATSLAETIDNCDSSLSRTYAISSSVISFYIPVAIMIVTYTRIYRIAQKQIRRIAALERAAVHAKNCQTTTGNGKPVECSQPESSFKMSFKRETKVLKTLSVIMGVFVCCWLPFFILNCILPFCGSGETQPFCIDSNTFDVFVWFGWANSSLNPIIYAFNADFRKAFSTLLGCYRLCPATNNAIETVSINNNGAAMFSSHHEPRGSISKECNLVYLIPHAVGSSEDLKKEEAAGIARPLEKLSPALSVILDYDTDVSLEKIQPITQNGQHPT
# [5] = Selectivity for dopamine D2 over adrenergic alpha-1 receptor; procedure, shortened: as §1
# D(2) dopamine receptor, sequence (P14416 whole entry): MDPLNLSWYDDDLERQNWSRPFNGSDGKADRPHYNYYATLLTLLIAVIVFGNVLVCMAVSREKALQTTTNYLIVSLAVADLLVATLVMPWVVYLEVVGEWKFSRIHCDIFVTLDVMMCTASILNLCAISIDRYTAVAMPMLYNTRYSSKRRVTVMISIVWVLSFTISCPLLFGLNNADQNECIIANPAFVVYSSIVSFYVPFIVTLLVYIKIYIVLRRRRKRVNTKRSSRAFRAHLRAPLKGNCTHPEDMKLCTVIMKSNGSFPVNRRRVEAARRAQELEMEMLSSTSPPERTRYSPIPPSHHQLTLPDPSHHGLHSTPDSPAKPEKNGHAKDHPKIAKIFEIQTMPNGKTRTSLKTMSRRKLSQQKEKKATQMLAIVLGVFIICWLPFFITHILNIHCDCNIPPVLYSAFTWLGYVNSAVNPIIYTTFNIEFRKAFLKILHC
SMILES,Ki (D(2) dopamine receptor) [nM],Ki [1] [nM],Ki [2] [nM],Ratio Ki (Homo sapiens [3]),Ratio Ki (Homo sapiens [4]),Ki (D(1A) dopamine receptor) [nM],Ratio Ki [5]
COc1ccccc1-c1cc2c(=O)n(CCN3CCN(c4ccccc4Cl)CC3)c(=O)[nH]c2[nH]1,363,1030,3.32,310,> 2500,8550,109
COc1ccccc1N1CCN(CCn2c(=O)[nH]c3[nH]c(-c4ccc(Cl)cc4)cc3c2=O)CC1,,401,4.08,98,,,
O=c1[nH]c2[nH]c(-c3ccccc3)cc2c(=O)n1CCN1CCN(c2ccccc2Cl)CC1,137,1540,4.71,327,110,516,29
COc1ccc(-c2cc3c(=O)n(CCN4CCN(c5ccccc5OC)CC4)c(=O)[nH]c3[nH]2)cc1,,113,5.47,21,,,
COc1ccccc1N1CCN(CCn2c(=O)[nH]c3[nH]c(-c4ccc(C)cc4)cc3c2=O)CC1,,333,4.97,67,,,
COc1ccccc1N1CCN(CCn2c(=O)[nH]c3[nH]c(-c4ccccc4C)cc3c2=O)CC1,,295,1.19,248,,,
COc1ccccc1-c1cc2c(=O)n(CCN3CCN(c4ccccc4OC)CC3)c(=O)[nH]c2[nH]1,,157,1.63,97,,,
COc1ccccc1N1CCN(CCn2c(=O)[nH]c3[nH]c(-c4ccccc4)cc3c2=O)CC1,,122,1.99,61,,,
Cc1ccccc1-c1cc2c(=O)n(CCN3CCN(c4ccccc4Cl)CC3)c(=O)[nH]c2[nH]1,627,1450,2.8,518,371,1040,224
COc1ccccc1N1CCN(CCn2c(=O)[nH]c3[nH]c(-c4ccccc4Cl)cc3c2=O)CC1,,19.1,2.18,8.8,,,
O=c1[nH]c2[nH]c(-c3ccccc3Cl)cc2c(=O)n1CCN1CCN(c2ccccc2Cl)CC1,356,64.9,6.28,10,90,567,57

# Reference: ChEMBL document CHEMBL1148546, “3-Arylpiperazinylethyl-1H-pyrrolo[2,3-d]pyrimidine-2,4(3H,7H)-dione derivatives as novel, high-affinity and selective alpha(1)-adrenoceptor ligands” (Bioorg Med Chem Lett, 2006)
